Laboratory results from ChEMBL document CHEMBL5579886, “Selective Degradation of MLK3 by a Novel CEP1347-VHL-02 PROTAC Compound Limits the Oncogenic Potential of TNBC” (J Med Chem, 2024).
Active and inactive are the calls of the source.

Assays:
[1] = molecular target: T1, von Hippel-Lindau disease tumor suppressor/Mitogen-activated protein kinase kinase kinase 9 (Homo sapiens) (UniProt P80192+P40337); test: PROTAC activity at VHL/MLK1 in human MCF7 cells assessed as protein degradation at 1 uM incubated for 24 hrs by immunoblot analysis; format: cell-based
T1 sequence (P40337 whole entry, looked up): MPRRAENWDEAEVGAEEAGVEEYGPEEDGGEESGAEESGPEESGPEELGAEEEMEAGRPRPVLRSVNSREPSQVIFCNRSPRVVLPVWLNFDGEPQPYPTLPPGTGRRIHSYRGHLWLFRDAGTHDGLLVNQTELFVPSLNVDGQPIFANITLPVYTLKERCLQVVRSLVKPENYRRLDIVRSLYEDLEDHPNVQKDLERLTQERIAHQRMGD
T1 sequence (P80192 whole entry, looked up): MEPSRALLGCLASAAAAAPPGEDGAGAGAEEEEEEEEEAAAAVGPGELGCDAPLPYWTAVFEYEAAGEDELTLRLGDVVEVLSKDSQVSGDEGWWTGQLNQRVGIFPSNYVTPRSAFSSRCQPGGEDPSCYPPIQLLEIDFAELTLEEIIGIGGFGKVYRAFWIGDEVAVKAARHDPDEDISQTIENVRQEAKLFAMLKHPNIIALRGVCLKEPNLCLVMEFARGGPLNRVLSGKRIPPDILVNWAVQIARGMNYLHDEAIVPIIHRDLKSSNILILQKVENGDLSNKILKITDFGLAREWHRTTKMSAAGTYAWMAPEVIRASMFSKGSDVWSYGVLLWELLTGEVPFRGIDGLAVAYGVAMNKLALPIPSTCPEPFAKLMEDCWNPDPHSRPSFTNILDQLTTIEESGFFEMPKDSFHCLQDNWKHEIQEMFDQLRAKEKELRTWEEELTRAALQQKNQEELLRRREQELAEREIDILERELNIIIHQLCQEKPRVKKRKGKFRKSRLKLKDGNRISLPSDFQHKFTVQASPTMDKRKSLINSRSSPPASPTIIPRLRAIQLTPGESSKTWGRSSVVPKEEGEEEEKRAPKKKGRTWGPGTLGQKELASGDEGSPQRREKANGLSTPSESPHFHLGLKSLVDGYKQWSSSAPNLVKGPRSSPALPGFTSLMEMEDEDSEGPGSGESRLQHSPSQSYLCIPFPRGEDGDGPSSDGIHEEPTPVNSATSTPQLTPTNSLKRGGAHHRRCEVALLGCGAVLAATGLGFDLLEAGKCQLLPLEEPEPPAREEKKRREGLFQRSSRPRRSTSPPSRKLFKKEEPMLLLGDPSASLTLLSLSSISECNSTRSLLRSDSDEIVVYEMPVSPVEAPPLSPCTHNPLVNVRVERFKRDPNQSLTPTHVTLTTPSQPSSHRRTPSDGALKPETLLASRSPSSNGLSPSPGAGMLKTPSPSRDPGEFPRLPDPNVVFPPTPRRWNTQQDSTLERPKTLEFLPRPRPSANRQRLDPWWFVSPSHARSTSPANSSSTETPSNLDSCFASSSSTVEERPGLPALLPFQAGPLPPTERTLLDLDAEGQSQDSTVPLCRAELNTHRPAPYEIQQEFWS
In short: (§1)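 Endogenous MLK1, MLK2 or MLK4 levels in MCF-7 and MDA-MB-468 cells. Cells were grown in high-glucose DMEM with 10% FBS, seeded at 100 000 cells/well and treated the next day for 24 h, with DMSO as control. Lysis was in RIPA with protease inhibitor, followed by 10% SDS-PAGE, nitrocellulose transfer and ECL immunoblot with GAPDH or β-actin as loading control.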

[2] = PROTAC activity at IAP/MLK1 in human MCF7 cells assessed as protein degradation at 1 uM incubated for 24 hrs by immunoblot analysis
[3] = molecular target: T2, von Hippel-Lindau disease tumor suppressor/Mitogen-activated protein kinase kinase kinase 11 (Homo sapiens, UniProt Q16584+P40337); test: PROTAC activity at VHL/DOX-inducible MLK3 (unknown origin) overexpressed in human HCC1806 cells assessed as protein degradation at 0.5 uM measured after 2 hrs by immunoblot analysis relative to control; format: cell-based
In short: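 HCC1806 cells with DOX-inducible MLK3 were induced with 1 μg/mL DOX for 24 h, then treated at 0.5 μM for times from 2 to 24 h, with DMSO as control. MLK3 was measured by immunoblot of RIPA lysates with ECL detection.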
Target sequence in this assay (P40337 whole entry, looked up): as the sequence (P40337 whole entry, looked up) above
Target sequence in this assay (Q16584 whole entry, looked up): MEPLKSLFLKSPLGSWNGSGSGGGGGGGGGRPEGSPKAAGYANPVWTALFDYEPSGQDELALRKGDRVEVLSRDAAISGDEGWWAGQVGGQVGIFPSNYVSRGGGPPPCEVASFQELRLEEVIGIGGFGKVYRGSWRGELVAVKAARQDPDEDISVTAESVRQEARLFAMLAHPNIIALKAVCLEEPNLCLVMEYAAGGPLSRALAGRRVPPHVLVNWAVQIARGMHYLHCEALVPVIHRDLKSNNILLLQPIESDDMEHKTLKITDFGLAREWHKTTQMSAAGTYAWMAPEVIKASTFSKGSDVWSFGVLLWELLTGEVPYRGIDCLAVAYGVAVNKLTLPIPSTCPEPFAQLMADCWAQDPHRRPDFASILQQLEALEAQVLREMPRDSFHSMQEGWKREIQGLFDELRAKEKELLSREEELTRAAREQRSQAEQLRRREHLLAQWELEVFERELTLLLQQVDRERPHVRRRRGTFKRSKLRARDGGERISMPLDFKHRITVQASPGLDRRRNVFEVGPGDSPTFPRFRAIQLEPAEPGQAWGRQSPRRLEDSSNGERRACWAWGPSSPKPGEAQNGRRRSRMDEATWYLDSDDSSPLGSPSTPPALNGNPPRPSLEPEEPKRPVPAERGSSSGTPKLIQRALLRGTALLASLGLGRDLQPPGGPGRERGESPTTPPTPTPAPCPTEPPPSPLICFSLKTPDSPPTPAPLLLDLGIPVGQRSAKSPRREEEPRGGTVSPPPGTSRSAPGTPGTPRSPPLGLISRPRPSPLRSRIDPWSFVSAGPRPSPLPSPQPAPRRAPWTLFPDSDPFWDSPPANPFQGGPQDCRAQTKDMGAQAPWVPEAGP

[4] = molecular target: T2, von Hippel-Lindau disease tumor suppressor/Mitogen-activated protein kinase kinase kinase 11; test: PROTAC activity at VHL/MLK3 in human MDA-MB-468 cells assessed as protein degradation at 1 uM measured after 24 hrs by immunoblot analysis
Target sequence in this assay (P40337 whole entry, looked up): as the sequence (P40337 whole entry, looked up) above
Target sequence in this assay (Q16584 whole entry, looked up): as the sequence (Q16584 whole entry, looked up) above

[5] = molecular target: T2, von Hippel-Lindau disease tumor suppressor/Mitogen-activated protein kinase kinase kinase 11; test: PROTAC activity at VHL/DOX-inducible MLK3 (unknown origin) overexpressed in human HCC1806 cells assessed as protein degradation at 0.5 uM measured after 24 hrs by shotgun proteomic analysis; format: cell-based
In short: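 HCC1806 cells with DOX-inducible MLK3 were seeded at 150 000/well and induced with DOX for 24 h, then treated with 0.5 μM PROTAC or DMSO for 24 h. Total lysates were chloroform/methanol precipitated, reduced and alkylated with TCEP/CAA, and trypsin-digested at 37 °C overnight. Shotgun LC-MS/MS followed, with log2 fold change and t-test p-values (n = 3).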
Target sequence in this assay (P40337 whole entry, looked up): as the sequence (P40337 whole entry, looked up) above
Target sequence in this assay (Q16584 whole entry, looked up): as the sequence (Q16584 whole entry, looked up) above

[6] = test system: MDA-MB-468; test: Inhibition of colony formation in human MDA-MB-468 cells harboring siMLK3 by crystal violet staining based analysis; format: functional, cell-based
In short: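 MCF-7 or MDA-MB-468 seeded at 10 000 cells/well, transfected next day with MAP3K11 SMARTpool siRNA or nontargeting control siRNA; crystal violet staining 7 days after transfection. Knockdown confirmed by immunoblot.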

[7] = molecular target: T2, von Hippel-Lindau disease tumor suppressor/Mitogen-activated protein kinase kinase kinase 11; test: PROTAC activity at VHL/MLK3 in human MCF7 cells assessed as protein degradation at 1 uM by Western blot analysis; format: cell-based; settings: time 4-48 hrs, TDE = time-dependent effect
Target sequence in this assay (P40337 whole entry, looked up): as the sequence (P40337 whole entry, looked up) above
Target sequence in this assay (Q16584 whole entry, looked up): as the sequence (Q16584 whole entry, looked up) above

[8] = test system: MCF7; test: Inhibition of colony formation in human MCF7 cells at 1 uM incubated for 15 days by crystal violet staining based analysis; format: functional, cell-based; settings: time 15.0 day
In short: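 5000 cells per 6 cm plate in triplicate with 1 μM PROTAC or DMSO, medium changed every 5 days; colonies stained with crystal violet after 14–15 days. Three independent experiments, mean ± SD, unpaired t-test against control.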

[9] = molecular target: T2, von Hippel-Lindau disease tumor suppressor/Mitogen-activated protein kinase kinase kinase 11; test: PROTAC activity at VHL/MLK3 in human MCF7 cells assessed as protein degradation measured after 24 hrs by Western blot analysis; format: cell-based
In short: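 Endogenous MLK3: cells seeded at 100 000/well, treated next day for 24 h with PROTAC at 0.1–5 μM, DMSO control; immunoblot with GAPDH or β-actin loading control. Remaining MLK3 percentage plotted against concentration to derive DC50 and Dmax.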
Target sequence in this assay (Q16584 whole entry): as the sequence (Q16584 whole entry, looked up) above
Target sequence in this assay (P40337 whole entry): as the sequence (P40337 whole entry, looked up) above

[10] = molecular target: T2, von Hippel-Lindau disease tumor suppressor/Mitogen-activated protein kinase kinase kinase 11; test: PROTAC activity at VHL/MLK3 in human MDA-MB-468 cells assessed as protein degradation measured after 4 to 48 hrs by Western blot analysis; format: cell-based; settings: dose 1.0 µM, time 4-48 hrs
In short: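 MCF-7 and MDA-MB-468 cells were seeded at 100 000/well and treated with 1 μM PROTAC for 4–48 h, with DMSO as control. MLK3 was quantified by immunoblot as percent remaining, and t1/2 of degradation was derived from the time course.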
Target sequence in this assay (P40337 whole entry, looked up): as above
Target sequence in this assay (Q16584 whole entry, looked up): as the sequence (Q16584 whole entry, looked up) above

[11] = molecular target: T1, von Hippel-Lindau disease tumor suppressor/Mitogen-activated protein kinase kinase kinase 9 (Homo sapiens); test: PROTAC activity at IAP/MLK1 in human MDA-MB-468 cells assessed as protein degradation at 1 uM incubated for 24 hrs by immunoblot analysis; format: cell-based; in short: as §1
[12] = molecular target: von Hippel-Lindau disease tumor suppressor/Mitogen-activated protein kinase kinase kinase 10 (Homo sapiens) (UniProt Q02779+P40337); test: PROTAC activity at VHL/DOX-inducible MLK2 (unknown origin) overexpressed in human A-375 cells assessed as protein degradation at 0.1 to 5 uM incubated for 24 hrs by immunoblot analysis; format: cell-based; settings: dose 0.1-5 µM
Chain of von Hippel-Lindau disease tumor suppressor/Mitogen-activated protein kinase kinase kinase 10 (Homo sapiens) (P40337 whole entry, looked up): as the sequence (P40337 whole entry, looked up) above
Chain of von Hippel-Lindau disease tumor suppressor/Mitogen-activated protein kinase kinase kinase 10 (Homo sapiens) (Q02779 whole entry, looked up): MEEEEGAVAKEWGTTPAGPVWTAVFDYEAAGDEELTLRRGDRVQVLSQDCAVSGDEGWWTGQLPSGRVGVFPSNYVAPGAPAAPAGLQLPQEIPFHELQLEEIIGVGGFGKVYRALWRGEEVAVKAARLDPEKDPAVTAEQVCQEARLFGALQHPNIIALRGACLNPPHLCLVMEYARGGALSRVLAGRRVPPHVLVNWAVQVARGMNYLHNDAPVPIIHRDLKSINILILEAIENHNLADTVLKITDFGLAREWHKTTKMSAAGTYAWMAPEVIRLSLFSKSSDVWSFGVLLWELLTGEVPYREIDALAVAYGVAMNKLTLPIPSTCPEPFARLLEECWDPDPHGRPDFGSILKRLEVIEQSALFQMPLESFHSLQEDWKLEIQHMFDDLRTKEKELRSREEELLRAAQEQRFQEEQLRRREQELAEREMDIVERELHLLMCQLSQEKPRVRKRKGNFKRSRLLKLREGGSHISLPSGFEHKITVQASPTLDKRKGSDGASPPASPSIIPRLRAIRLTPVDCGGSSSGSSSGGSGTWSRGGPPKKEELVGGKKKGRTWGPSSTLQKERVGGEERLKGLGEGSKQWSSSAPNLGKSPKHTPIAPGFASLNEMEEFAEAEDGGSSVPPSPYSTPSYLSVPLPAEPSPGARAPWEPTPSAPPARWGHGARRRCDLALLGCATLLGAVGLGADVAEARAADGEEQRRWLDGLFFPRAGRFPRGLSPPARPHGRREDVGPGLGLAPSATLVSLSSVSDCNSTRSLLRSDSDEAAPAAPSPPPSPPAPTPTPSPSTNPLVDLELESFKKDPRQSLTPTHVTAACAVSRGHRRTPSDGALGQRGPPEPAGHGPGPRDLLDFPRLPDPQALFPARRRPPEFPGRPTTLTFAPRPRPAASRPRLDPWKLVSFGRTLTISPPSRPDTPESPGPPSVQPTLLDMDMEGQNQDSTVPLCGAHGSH
In short: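 A375 cells carried lentiviral DOX-inducible MLK1, MLK2 or MLK4 and were grown in RPMI-1640 with 10% FBS. Cells were seeded at 100 000/well and induced with 1 μg/mL DOX. After 24 h they were treated at 0.1–5 μM for 24 h, with DMSO as control. Levels were read by ECL immunoblot of RIPA lysates, with GAPDH or β-actin loading control.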

[13] = molecular target: T2, von Hippel-Lindau disease tumor suppressor/Mitogen-activated protein kinase kinase kinase 11; test: PROTAC activity at VHL/MLK3 in human MDA-MB-468 cells assessed as decrease in JNK pathway at 1 uM measured after 24 hrs by immunoblot analysis; format: cell-based
Target sequence in this assay (P40337 whole entry, looked up): as the sequence (P40337 whole entry, looked up) above
Target sequence in this assay (Q16584 whole entry, looked up): as the sequence (Q16584 whole entry, looked up) above

[14] = molecular target: T2, von Hippel-Lindau disease tumor suppressor/Mitogen-activated protein kinase kinase kinase 11; test: PROTAC activity at VHL/MLK3 in human MCF7 cells assessed as decrease in JNK pathway at 1 uM measured after 24 hrs by immunoblot analysis; format: cell-based
[15] = molecular target: T2, von Hippel-Lindau disease tumor suppressor/Mitogen-activated protein kinase kinase kinase 11; test: PROTAC activity at VHL/MLK3 in human MDA-MB-468 cells assessed as protein degradation at 1 uM by Western blot analysis; format: cell-based; settings: time 4-48 hrs, TDE = time-dependent effect
[16] = molecular target: T2, von Hippel-Lindau disease tumor suppressor/Mitogen-activated protein kinase kinase kinase 11; test: PROTAC activity at VHL/MLK3 in human MCF7 cells assessed as protein degradation at 1 uM measured after 24 hrs by immunoblot analysis; format: cell-based
In short: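 MCF-7 and MDA-MB-468 cells were treated for 24 h across 0.1–5 μM, with DMSO as control. MLK3 was immunoblotted and quantified as percent remaining versus concentration, from which DC50 and Dmax were derived.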

[17] = test system: MDA-MB-468; test: Growth inhibition of human MDA-MB-468 cell spheroids in low-attachment surface at 1 uM incubated for 10 days; format: functional, cell-based; settings: time 10.0 day
In short: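 Cells grown 10 days in low-attachment surface plates in medium containing 1 μM PROTAC or DMSO; spheroid growth assessed.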

[18] = test system: MDA-MB-468; test: Effect on MLK3 mRNA level in human MDA-MB-468 cells at 1 uM measured after 24 hrs by RT-qPCR analysis; format: functional, cell-based
In short: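 Total RNA extracted from MCF-7 and MDA-MB-468 cells 24 h after PROTAC treatment, purity and concentration checked spectrophotometrically, reverse transcribed to cDNA and MLK3 transcript quantified by RT-qPCR.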

CCSCc1ccc2c(c1)c1c3c(c4c5cc(CSCC)ccc5n5c4c1n2[C@H]1C[C@](O)(C(=O)NCCOCCOCCOCC(=O)N[C@H](C(=O)N2C[C@H](O)C[C@H]2C(=O)N[C@@H](C)c2ccc(-c4scnc4C)cc2)C(C)(C)C)[C@]5(C)O1)CNC3=O
100%: Activity [3]
0.05 µM: DC50 [9]
active: Activity [4] | Activity [5] | inhibition [6] | Activity [7] Tde | Activity [10] Dose-Dependent Effect | Activity [13] | Activity [14] | Activity [15] Tde | Activity [16] | growth inhibition (GI) [17]
inactive: Activity [1] | Activity [2] | inhibition [8] | Activity [11] | Activity [12] | Activity [18]
